Only some compounds are listed: those with a hit (about 3% of all), similar ones and a draw of the others.
MEKK2 WT-MEK5 – modulators of MEK5 binding to wildtype MEKK2, primary screen, biochemical, multiplex bead flow cytometry, Alexa488-MEK5; Mitogen-activated protein kinase kinase kinase 2 (Homo sapiens), Q9Y2U5; Alexa488-MEK5 binding to MEKK2 WT; actives lie on both sides; binding response (% of control), % at 10 µM; 290,000 tested, 1.1% active; in the data active = binding response below about 67% or above about 130%
Apaf1 inhib – inhibitors of human Apaf-1 apoptosome, primary screen, biochemical, DEVD-Rh110 fluorescence, uHTS | inhibition, % at 20 µM | 330,000 tested, 0.71% active | AID 489030, 2010 | reconstituted apoptosome caspase-3 activity; active = inhibition of at least 40% at 20 µM
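detection = Rh110 fluorescence intensity | test system = biochemical Apaf-1 apoptosome reconstitution | also added = cytochrome c and DEVD-Rh110 substrate | schedule = 30 min plus 50 min, RT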
MEKK2mut PB1 HTS – MEK5 binding signal on mutant MEKK2 PB1, primary screen, biochemical, multiplex bead flow cytometry, Alexa488-MEK5 | 290,000 tested, 0.35% active | AID 1530, 2009 | Alexa488-MEK5 binding to MEKK2 mutant | percent response, % at 10 µM; in the data active = percent response above about 24%, passing the limit was not always enough
UCH37 DUB inh – inhibitors of human UCH37 deubiquitinase, primary screen, biochemical, Ub-AMC cleavage, fluorescence | inhibition, % (test concentration not listed) | purified proteasome/UCH37 | 330,000 tested, 0.33% active | Ubiquitin carboxyl-terminal hydrolase isozyme L5 (Homo sapiens), Q9Y5K5;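 active = mean inhibition over replicate wells above about 20%, limit read from the data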
Target sequence (Q9Y5K5 whole entry, looked up): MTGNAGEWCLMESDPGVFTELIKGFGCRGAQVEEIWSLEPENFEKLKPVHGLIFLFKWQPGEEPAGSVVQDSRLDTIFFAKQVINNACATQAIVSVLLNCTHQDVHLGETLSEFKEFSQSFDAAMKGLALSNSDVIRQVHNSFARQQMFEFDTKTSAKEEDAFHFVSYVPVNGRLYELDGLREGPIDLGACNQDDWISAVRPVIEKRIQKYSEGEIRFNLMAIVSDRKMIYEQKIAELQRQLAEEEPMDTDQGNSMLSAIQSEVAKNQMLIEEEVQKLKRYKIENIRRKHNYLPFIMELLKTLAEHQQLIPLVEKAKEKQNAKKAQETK
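Material: human UCH37 enzyme supplied as purified proteasome complex. Measure: % inhibition of Ub-AMC cleavage fluorescence. Medium: pH 7.4 Tris-HCl (50 mM) with ovalbumin, ATP-MgCl2, DTT. Times: 30 min preincubation with enzyme, 25 min cleavage at room temperature. Detection: AMC fluorescence intensity at 355/460 nm.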
UBC13 polyUb – UBC13 polyubiquitin chain formation inhibitors, primary screen, biochemical, TR-FRET, uHTS | Ubiquitin-conjugating enzyme E2 N (Homo sapiens), P61088 | inhibition, % at 20 µM | 330,000 tested, 0.47% active | AID 485273, 2010; in the data active = inhibition above about 45%, passing the limit was not always enough
MEKK3 PB1 HTS – modulators of MEKK3-MEK5 PB1 binding, primary screen, biochemical, wildtype MEKK3, multiplex bead flow cytometry, Alexa488-MEK5; Mitogen-activated protein kinase kinase kinase 3 (Homo sapiens), Q99759; bead-based flow cytometry, Alexa488-MEK5 binding to MEKK3; actives lie on both sides; 0 = blocked by unlabeled MEK5, 100 = vehicle; binding response (% of control), % at 10 µM; 290,000 tested, 1.4% active;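 active = binding response more than 3 SD above or below the average of its plate-row segment, actives on both sides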;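 note: Alexa488 bead fluorescence after subtracting the streptavidin-only scavenger bead signal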
MEKK2wt confirm – modulators of MEK5 binding to wildtype MEKK2, confirmation, biochemical, single concentration, multiplex bead flow cytometry. AID 1892, 2009. binding response (% of control), % at 10 µM. shares compounds with MEKK3 PB1 HTS. 5,900 tested, 2.4% active. Alexa488-MEK5 binding to MEKK2 WT; actives lie on both sides; in the data active = binding response below about 16% or above about 210%; inactive = in between
MEKK2mut confirm – mutant MEKK2 PB1-MEK5 binding signal retest – biochemical, single concentration, multiplex bead flow cytometry, confirmation. shares compounds with MEKK3 PB1 HTS. Alexa488-MEK5 binding to MEKK2 mutant. percent response, % at 10 µM. 5,900 tested, 2% active; in the data active = percent response mostly above about 71%, no sharp cut-off; inactive = mostly below about 38%;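 note: higher means compound restores mutant binding toward wildtype level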
MEKK3 confirm – MEKK3 wild-type PB1 binding to MEK5, inhibitors, confirmation, biochemical, bead multiplex flow cytometry, single concentration, wildtype | shares compounds with MEKK3 PB1 HTS | Alexa488-MEK5 binding to MEKK3; hits give low values | binding response (% of control), % at 10 µM | 5,900 tested, 1.8% active | AID 1894, 2009;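 active = binding response below 72% of control, or above a set upper limit, though filed actives all read lower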;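 note: lower values mean stronger disruption of MEK5 binding to MEKK3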
Casp3 UBC13 ctr – CASP3 inhibitor validation, counterassay for project on UBE2N polyubiquitination blockers, biochemical, one dose; Recombinant caspase-3, Caspase-Glo 3/7 luminescence, 60 min; 1,400 tested, 4% active; shares compounds with UBC13 polyUb; AID 488856, 2010; inhibition, % at 20 µM;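 active = mean inhibition across replicates above about 26%, limit read from the data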
Target sequence (P42574 whole entry, looked up): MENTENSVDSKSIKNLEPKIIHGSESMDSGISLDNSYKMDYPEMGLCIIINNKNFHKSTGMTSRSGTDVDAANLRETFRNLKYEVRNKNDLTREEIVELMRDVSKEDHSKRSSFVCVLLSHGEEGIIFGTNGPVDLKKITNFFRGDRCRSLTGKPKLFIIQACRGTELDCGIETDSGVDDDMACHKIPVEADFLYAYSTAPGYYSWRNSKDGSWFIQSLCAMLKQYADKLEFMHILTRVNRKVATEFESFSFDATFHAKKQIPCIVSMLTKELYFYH
UBC13 conf – UBC13 polyubiquitination inhibitors, single-point retest, confirmation, biochemical, TR-FRET, single concentration; shares compounds with UBC13 polyUb; inhibition, % at 10 µM; 1,400 tested, 68% active; in the data active = inhibition above about 45%
Apaf-1 inh conf2 – Apaf-1 inhibitors, single-dose retest, confirmation, biochemical, fluorescence, DEVD-Rh110, 20 µM; shares compounds with Apaf1 inhib; reconstituted apoptosome, caspase-3 DEVD-Rh110 fluorescence; inhibition, % at 20 µM; 1,800 tested, 25% active; AID 504614, 2011;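 active = mean inhibition of at least 40% at 20 µM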
Rh110 quench – Rh110 fluorescence interference by putative Apaf-1 inhibitors, confirmation, artefact control for Apaf-1 inhibitor project, biochemical, 20 µM; shares compounds with Apaf1 inhib; quenched caspase reaction; activation (fluorescence interference), % at 20 µM; 1,800 tested, under 10 active; AID 504615, 2011;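 active = signal rise of 40% or more at 20 µM, treated as a fluorescence artifact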
Fluor interf inh – fluorescence interference of Apaf-1 inhibitor hits, dose response, artefact control for Apaf-1 inhibitor project | shares compounds with Apaf1 inhib | fluorescence interference counterscreen, Apaf-1 assay format | IC50, µM | 460 tested, under 10 active | AID 588538, 2011; call rule not given here
Large screens that a line does not name were inactive (follow-up assays come after a bar, where shown); [ ] = dose if it differs, or a comment.

C#CCOCCOCCOCCNc1nc(N2CCN(C(=O)[C@H](Cc3cc4ccccc4[nH]3)n3cc([C@@H](N)C(C)CC)nn3)CC2)nc(N2CCN(C(=O)[C@H](CCCCN)n3cc([C@@H](N)CC(C)C)nn3)CC2)n1 (stereo not given in full)	MEKK2 WT-MEK5 247, Apaf1 inhib 41, MEKK2mut PB1 HTS 95, UBC13 polyUb 98 | MEKK2wt confirm 232 | MEKK2mut confirm 89 | MEKK3 confirm inactive | Casp3 UBC13 ctr inactive | UBC13 conf 116 | Apaf-1 inh conf2 inactive | Rh110 quench inactive
COc1ccc(C(CCN2CCCCC2)c2c(OC)cc(OC)c3c(-c4ccccc4)cc(=O)oc23)cc1 (stereo not given)	MEKK2 WT-MEK5 182, Apaf1 inhib 55, MEKK2mut PB1 HTS 26, UBC13 polyUb 68 | MEKK2wt confirm inactive | MEKK2mut confirm inactive | MEKK3 confirm inactive | Casp3 UBC13 ctr inactive | UBC13 conf inactive | Apaf-1 inh conf2 inactive | Rh110 quench inactive
CCn1ncc(CN2CCC(C(=O)Nc3cccc(-c4cccc(F)c4)c3)CC2)c1C	none
CCCCN(C(=O)CSc1nc2ccccc2s1)c1c(N)n(CCCC)c(=O)[nH]c1=O	none (no result: MEKK2 WT-MEK5, MEKK2mut PB1 HTS, MEKK3 PB1 HTS)
Cc1[nH]n(-c2ccccc2)c(=O)c1N=Nc1ccccc1C(=O)N1CCOCC1	none
COc1cccc(CN2CCCC(C(=O)N3CCCCC3)C2)c1 (stereo not given)	none
Cc1ccc(-n2nc(C)c3c(C(=O)OCC(=O)N(C)C4CCS(=O)(=O)C4)cc(-c4ccccc4)nc32)cc1 (stereo not given)	none
COc1ccc2sc(N(CCCN(C)C)C(=O)c3ccc(S(=O)(=O)N4CCCC4)cc3)nc2c1	none (no result: MEKK2 WT-MEK5, MEKK2mut PB1 HTS, MEKK3 PB1 HTS)
C=CCNc1oc(-c2ccco2)nc1S(=O)(=O)c1ccccc1	none
C#CCOCCOCCOCCNc1nc(N2CCN(C(=O)[C@H](Cc3ccc(O)cc3)n3cc([C@@H](N)C(C)CC)nn3)CC2)nc(N2CCN(C(=O)[C@H](Cc3cc4ccccc4[nH]3)n3cc([C@@H](N)CC(C)C)nn3)CC2)n1 (stereo not given in full)	MEKK2 WT-MEK5 224, Apaf1 inhib 47, MEKK2mut PB1 HTS 73, UBC13 polyUb 76 | MEKK2wt confirm 231 | MEKK2mut confirm 117 | MEKK3 confirm inactive | Casp3 UBC13 ctr inactive | UBC13 conf 56 | Apaf-1 inh conf2 inactive | Rh110 quench inactive
C/C=C(\C)C(=O)NCCN1C2=NC[C@@H](C)N2C[C@H]1Cc1ccc(O)cc1	none
COc1ccc(C[C@H]2CN3C(=NC[C@@H]3C(C)C)N2C[C@H](C)NC(=O)c2ccc(C)c(Br)c2)cc1	MEKK2 WT-MEK5 153, Apaf1 inhib 48, UBC13 polyUb 54 | MEKK2wt confirm inactive | MEKK2mut confirm inactive | MEKK3 confirm inactive | Casp3 UBC13 ctr inactive | UBC13 conf inactive | Apaf-1 inh conf2 inactive | Rh110 quench inactive
C#CCOCCOCCOCCNc1nc(N2CCN(C(=O)[C@H](Cc3cc4ccccc4[nH]3)n3cc([C@@H](N)CC(C)C)nn3)CC2)nc(N2CCN(C(=O)[C@H](Cc3cc4ccccc4[nH]3)n3cc([C@@H](N)CC(C)C)nn3)CC2)n1	MEKK2 WT-MEK5 258, Apaf1 inhib 71, MEKK2mut PB1 HTS 112, UBC13 polyUb 106 | MEKK2wt confirm 289 | MEKK2mut confirm 132 | MEKK3 confirm inactive | Casp3 UBC13 ctr inactive | UBC13 conf 105 | Apaf-1 inh conf2 inactive | Rh110 quench inactive
COC(=O)c1cc(S(=O)(=O)N2c3ccccc3CC2C)c[nH]1 (stereo not given)	none
CCN(CC)CCOC(=O)c1ccc(N/C=C(/C#N)c2nc(-c3ccc4c(c3)OCO4)cs2)cc1	MEKK2 WT-MEK5 58[inhibitor], Apaf1 inhib 60, UBC13 polyUb 108, MEKK3 PB1 HTS 22[inhibitor] (no result: UCH37 DUB inh) | MEKK2wt confirm inactive | MEKK2mut confirm inactive | MEKK3 confirm 39 | Casp3 UBC13 ctr inactive | UBC13 conf 132 | Apaf-1 inh conf2 63 | Rh110 quench inactive | Fluor interf inh inactive
COc1cccc(NC(=S)N(CCCN2CCN(C)CC2)Cc2ccco2)c1	none
COc1ccc(CN2CCN(C(c3ccc(F)cc3)c3ccc(F)cc3)CC2)c(OC)c1OC	MEKK2 WT-MEK5 183, Apaf1 inhib 48 | MEKK2wt confirm inactive | MEKK2mut confirm inactive | MEKK3 confirm inactive | Apaf-1 inh conf2 inactive | Rh110 quench inactive
